Converted amounts (≈) assume the structure as drawn.
Key:
Type in all cases: functional
[1] = system: Haemophilus influenzae; experiment: In vitro antibacterial activity against DILL strain of Haemophilus influenzae.
Summary of the method: (§1)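 MIC determined by standard agar dilution; values in μg/mL.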

[2] = system: Staphylococcus aureus; experiment: In vitro antibacterial activity against 6538P strain of Staphylococcus aureus; summary of the method: as §1
[3] = system: Staphylococcus aureus; experiment: In vitro antibacterial activity against A5177 strain of Staphylococcus aureus; summary of the method: as §1
[4] = system: Streptococcus pneumoniae; experiment: In vitro antibacterial activity against 5649 strain of Streptococcus pneumoniae; summary of the method: as §1
[5] = system: Streptococcus pneumoniae; experiment: In vitro antibacterial activity against ATCC 6303 strain of Streptococcus pneumoniae; summary of the method: as §1
[6] = system: Streptococcus pyogenes; experiment: In vitro antibacterial activity against PIU 2548 strain of Streptococcus pyogenes; summary of the method: as §1
[7] = system: Streptococcus pyogenes; experiment: In vitro antibacterial activity against 930 strain of Streptococcus pyogenes; summary of the method: as §1
[8] = In vitro antibacterial activity against A-5278 strain of Staphylococcus aureus; summary of the method: as §1
[9] = system: Streptococcus pneumoniae; experiment: In vitro antibacterial activity against 5979 strain of Streptococcus pneumoniae; summary of the method: as §1
[10] = Streptococcus pneumoniae, ATCC 6303

Row | SMILES | MIC [1] [mg/L] | MIC ([2]; Staphylococcus aureus) [mg/L] | MIC ([3]; Staphylococcus aureus) [mg/L] | MIC ([4]; Streptococcus pneumoniae) [mg/L] | MIC [5, 10] [mg/L] | MIC ([6]; Streptococcus pyogenes) [mg/L] | MIC ([7]; Streptococcus pyogenes) [mg/L] | also measured
1 | C=COCCCN1C(=O)O[C@]2(C)[C@@H](CC)OC(=O)/C(C)=C/[C@H](C)[C@@H](O[C@@H]3O[C@H](C)C[C@H](N(C)C)[C@H]3O)[C@@](C)(OC)C[C@@H](C)C(=O)[C@H](C)[C@@H]12 | 64 (≈ 94 µM) | 3.1 (≈ 4.55 µM) | 3.1 (≈ 4.55 µM) | 2 (≈ 2.94 µM) | 0.5 (≈ 0.734 µM) | 0.39 (≈ 0.573 µM) |  | 
2 | CC[C@H]1OC(=O)/C(C)=C/[C@H](C)[C@@H](O[C@@H]2O[C@H](C)C[C@H](N(C)C)[C@H]2O)[C@@](C)(OC)C[C@@H](C)C(=O)[C@H](C)[C@H]2N(CCCOc3ccc(Cl)cc3)C(=O)O[C@]12C |  | 0.78 (≈ 1.02 µM) |  | 0.03 (≈ 0.0392 µM) | < 0.004 | 0.39 (≈ 0.51 µM) | 12.5 (≈ 16.3 µM) | MIC ([8]; Staphylococcus aureus): 50 mg/L (≈ 65.3 µM)
3 | CC[C@H]1OC(=O)/C(C)=C/[C@H](C)[C@@H](O[C@@H]2O[C@H](C)C[C@H](N(C)C)[C@H]2O)[C@@](C)(OC)C[C@@H](C)C(=O)[C@H](C)[C@H]2N(CCc3ccc(O)cc3)C(=O)O[C@]12C | 16 (≈ 22.3 µM) | 0.78 (≈ 1.09 µM) | 0.78 (≈ 1.09 µM) | 0.5 (≈ 0.697 µM) | 0.125 (≈ 0.174 µM) | 0.39 (≈ 0.544 µM) |  | 
4 | CC[C@H]1OC(=O)/C(C)=C/[C@H](C)[C@@H](O[C@@H]2O[C@H](C)C[C@H](N(C)C)[C@H]2O)[C@@](C)(OC)C[C@@H](C)C(=O)[C@H](C)[C@H]2N(C(C)C)C(=O)O[C@]12C |  | 12.5 (≈ 19.6 µM) | 12.5 (≈ 19.6 µM) | 2 (≈ 3.13 µM) | 2 (≈ 3.13 µM) | 1.56 (≈ 2.44 µM) |  | 
5 | CC[C@H]1OC(=O)/C(C)=C/[C@H](C)[C@@H](O[C@@H]2O[C@H](C)C[C@H](N(C)C)[C@H]2O)[C@@](C)(OC)C[C@@H](C)[C@@H]2NCCN3C(=O)O[C@@]1(C)[C@H]3[C@H]2C | > 64 | 12.5 (≈ 20 µM) | 6.2 (≈ 9.94 µM) | 2 (≈ 3.21 µM) | 1 (≈ 1.6 µM) | 1.56 (≈ 2.5 µM) |  | MIC [9]: > 64 mg/L
6 | CC[C@H]1OC(=O)/C(C)=C/[C@H](C)[C@@H](O[C@@H]2O[C@H](C)C[C@H](N(C)C)[C@H]2O)[C@@](C)(OC)C[C@@H](C)C(=O)[C@H](C)[C@H]2N(CCc3ccc(N)cc3)C(=O)O[C@]12C | 32 (≈ 44.7 µM) | 1.56 (≈ 2.18 µM) | 0.78 (≈ 1.09 µM) | 2 (≈ 2.79 µM) | 0.5 (≈ 0.698 µM) | 0.2 (≈ 0.279 µM) |  | 
7 | CC[C@H]1OC(=O)/C(C)=C/[C@H](C)[C@@H](O[C@@H]2O[C@H](C)C[C@H](N(C)C)[C@H]2O)[C@@](C)(OC)C[C@@H](C)C(=O)[C@H](C)[C@H]2N(CCCOc3cccc4cccnc34)C(=O)O[C@]12C | 8 (≈ 10.2 µM) | 1.56 (≈ 1.99 µM) |  | 2 (≈ 2.56 µM) | < 0.004 | 0.2 (≈ 0.256 µM) |  | MIC [9]: > 16 mg/L
8 | CC[C@H]1OC(=O)/C(C)=C/[C@H](C)[C@@H](O[C@@H]2O[C@H](C)C[C@H](N(C)C)[C@H]2O)[C@@](C)(OC)C[C@@H](C)C(=O)[C@H](C)[C@H]2NC(=O)O[C@@]21C (stereo in doubt; 7) |  |  |  |  |  |  |  | MIC [2]: 25 mg/L (≈ 41.9 µM); MIC [6]: 6.2 mg/L (≈ 10.4 µM)
9 | CC[C@H]1OC(=O)/C(C)=C/[C@H](C)[C@@H](O[C@@H]2O[C@H](C)C[C@H](N(C)C)[C@H]2O)[C@@](C)(OC)C[C@@H](C)C(=O)[C@H](C)[C@H]2N(CCCc3cnc4ccccc4c3)C(=O)O[C@]12C | 32 (≈ 41.8 µM) | 1.56 (≈ 2.04 µM) |  | 4 (≈ 5.22 µM) | 0.25 (≈ 0.326 µM) | 0.39 (≈ 0.509 µM) |  | 
10 | CC[C@H]1OC(=O)/C(C)=C/[C@H](C)[C@@H](O[C@@H]2O[C@H](C)C[C@H](N(C)C)[C@H]2O)[C@@](C)(OC)C[C@@H](C)C(=O)[C@H](C)[C@H]2N(CCCc3ccccc3)C(=O)O[C@]12C (stereo in doubt; 11) |  |  |  |  |  |  | 25 (≈ 35 µM) | MIC [2]: 25 mg/L (≈ 35 µM); MIC [3]: 25 mg/L (≈ 35 µM); MIC [6]: 6.2 mg/L (≈ 8.67 µM)
11 | CC[C@H]1OC(=O)/C(C)=C/[C@H](C)[C@@H](O[C@@H]2O[C@H](C)C[C@H](N(C)C)[C@H]2O)[C@@](C)(OC)C[C@@H](C)C(=O)[C@H](C)[C@H]2N(CCc3ccc(Oc4ccccc4)cc3)C(=O)O[C@]12C (stereo in doubt; 15) |  |  |  |  |  |  |  | MIC [2]: 25 mg/L (≈ 31.5 µM); MIC [3]: 25 mg/L (≈ 31.5 µM); MIC [4]: 8 mg/L (≈ 10.1 µM); MIC [7]: 6.2 mg/L (≈ 7.82 µM); MIC [5]: 4 mg/L (≈ 5.04 µM); MIC [6]: 3.1 mg/L (≈ 3.91 µM); MIC [8]: 12.5 mg/L (≈ 15.8 µM)
12 | CC[C@H]1OC(=O)[C@H](C)[C@@H](O[C@H]2C[C@@](C)(OC)[C@@H](O)[C@H](C)O2)[C@H](C)[C@@H](O[C@@H]2O[C@H](C)C[C@H](N(C)C)[C@H]2O)[C@](C)(O)C[C@@H](C)C(=O)[C@H](C)[C@@H](O)[C@]1(C)O [ERYTHROMYCIN] | 4 (≈ 5.45 µM) | 0.2 (≈ 0.273 µM) | 3.1 (≈ 4.22 µM) | 8 (≈ 10.9 µM) |  | 3.1 (≈ 4.22 µM) |  | MIC [5]: 0.06 mg/L (≈ 0.0818 µM)
13 | CC[C@H]1OC(=O)/C(C)=C/[C@H](C)[C@@H](O[C@@H]2O[C@H](C)C[C@H](N(C)C)[C@H]2O)[C@@](C)(OC)C[C@@H](C)C(=O)[C@H](C)[C@H]2N(CCc3ccc(OCc4ccccc4)c(OCc4ccccc4)c3)C(=O)O[C@]12C |  |  |  | 4 (≈ 4.38 µM) | 1 (≈ 1.1 µM) |  |  | MIC [9]: 8 mg/L (≈ 8.76 µM)
14 | CC[C@H]1OC(=O)/C(C)=C/[C@H](C)[C@@H](O[C@@H]2O[C@H](C)C[C@H](N(C)C)[C@H]2O)[C@@](C)(OC)C[C@@H](C)C(=O)[C@H](C)[C@H]2N(Cc3ccccc3)C(=O)O[C@]12C |  | 0.78 (≈ 1.14 µM) | 0.78 (≈ 1.14 µM) | 2 (≈ 2.91 µM) | 0.25 (≈ 0.364 µM) | 0.2 (≈ 0.291 µM) |  | 
15 | CCOCCCN1C(=O)O[C@]2(C)[C@@H](CC)OC(=O)/C(C)=C/[C@H](C)[C@@H](O[C@@H]3O[C@H](C)C[C@H](N(C)C)[C@H]3O)[C@@](C)(OC)C[C@@H](C)C(=O)[C@H](C)[C@@H]12 |  | 1.56 (≈ 2.28 µM) | 1.56 (≈ 2.28 µM) | 2 (≈ 2.93 µM) | 0.25 (≈ 0.366 µM) | 0.39 (≈ 0.571 µM) |  | 
16 | CC[C@H]1OC(=O)/C(C)=C/[C@H](C)[C@@H](O[C@@H]2O[C@H](C)C[C@H](N(C)C)[C@H]2O)[C@@](C)(OC)C[C@@H](C)C(=O)[C@H](C)[C@H]2N(CCCN(C)c3ccccc3)C(=O)O[C@]12C | > 64 | 6.2 (≈ 8.33 µM) |  | < 0.004 | < 0.004 | 0.39 (≈ 0.524 µM) |  | 
17 | CC[C@H]1OC(=O)/C(C)=C/[C@H](C)[C@@H](O[C@@H]2O[C@H](C)C[C@H](N(C)C)[C@H]2O)[C@@](C)(OC)C[C@@H](C)C(=O)/C(C)=C/[C@]1(C)OC(=O)NCCCOc1ccc2ccccc2c1 |  | 6.2 (≈ 7.94 µM) | 3.1 (≈ 3.97 µM) |  |  | 6.2 (≈ 7.94 µM) | 25 (≈ 32 µM) | MIC ([8]; Staphylococcus aureus): 50 mg/L (≈ 64 µM)
18 | CC[C@H]1OC(=O)/C(C)=C/[C@H](C)[C@@H](O[C@@H]2O[C@H](C)C[C@H](N(C)C)[C@H]2O)[C@@](C)(OC)C[C@@H](C)C(=O)[C@H](C)[C@H]2N(CCCOc3ccccc3)C(=O)O[C@]12C | 16 (≈ 21.9 µM) | 0.39 (≈ 0.534 µM) | 0.39 (≈ 0.534 µM) |  |  | 0.39 (≈ 0.534 µM) | 25 (≈ 34.2 µM) | MIC ([8]; Staphylococcus aureus): 50 mg/L (≈ 68.4 µM)
19 | CC[C@H]1OC(=O)/C(C)=C/[C@H](C)[C@@H](O[C@@H]2O[C@H](C)C[C@H](N(C)C)[C@H]2O)[C@@](C)(OC)C[C@@H](C)C(=O)/C(C)=C/[C@]1(C)OC(=O)OC |  | 25 (≈ 40.9 µM) | 25 (≈ 40.9 µM) |  |  | 25 (≈ 40.9 µM) | 50 (≈ 81.7 µM) | 
20 | CC[C@H]1OC(=O)/C(C)=C/[C@H](C)[C@@H](O[C@@H]2O[C@H](C)C[C@H](N(C)C)[C@H]2O)[C@@](C)(OC)C[C@@H](C)C(=O)[C@H](C)[C@H]2N(CCCOc3ccncc3)C(=O)O[C@]12C | 16 (≈ 21.9 µM) | 0.39 (≈ 0.533 µM) | 0.39 (≈ 0.533 µM) | 1 (≈ 1.37 µM) | 0.03 (≈ 0.041 µM) | 0.2 (≈ 0.273 µM) |  | 
21 | CC[C@H]1OC(=O)/C(C)=C/[C@H](C)[C@@H](O[C@@H]2O[C@H](C)C[C@H](N(C)C)[C@H]2O)[C@@](C)(OC)C[C@@H](C)C(=O)[C@H](C)[C@H]2N(CCNCc3ccccc3)C(=O)O[C@]12C | > 64 | 6.2 (≈ 8.49 µM) |  | 2 (≈ 2.74 µM) | 0.03 (≈ 0.0411 µM) | 3.1 (≈ 4.25 µM) | 50 (≈ 68.5 µM) | 
22 | CC[C@H]1OC(=O)/C(C)=C/[C@H](C)[C@@H](O[C@@H]2O[C@H](C)C[C@H](N(C)C)[C@H]2O)[C@@](C)(OC)C[C@@H](C)C(=O)[C@H](C)[C@H]2N(CCCCc3ccccc3)C(=O)O[C@]12C | 32 (≈ 43.9 µM) | 0.39 (≈ 0.535 µM) | 0.39 (≈ 0.535 µM) |  |  | 0.39 (≈ 0.535 µM) | 12.5 (≈ 17.1 µM) | MIC ([8]; Staphylococcus aureus): 50 mg/L (≈ 68.6 µM)

Reference: ChEMBL document CHEMBL1131215, “Anhydrolide macrolides. 1. Synthesis and antibacterial activity of 2,3-anhydro-6-O-methyl 11,12-carbamate erythromycin A analogues” (1998)
